Test results reported in ChEMBL document CHEMBL5058577, “EUbOPEN Chemogenomics Library 2 (Multiplex)” (2022).

Tested on: Fibroblast
Test: Multiplex assay against human fibroblast
Format: toxicity, cell-based
Summary of the method: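 Tubulin, mitochondrial-mass and membrane-permeability phenotypes are per cents of healthy-nucleus cells. Cells were gated by CellPathfinder machine learning into Hoechst high-intensity objects or normal cells, normal cells into healthy, pyknosed or fragmented nuclei, and pyknosed cells into mitotic or apoptotic. Before that, live cells stained at seeding with Hoechst33342, BioTracker Green Microtubule Cytoskeleton Dye, MitoTracker Red and Annexin V Alexa Fluor 680 were imaged on a CQ1 microscope at 37°C and 5% CO2 after compound addition.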

[1] = 12 h, 1 µM, compound concentration 1 uM, replicate 1
[2] = 12 h, 1 µM, compound concentration 1 uM, replicate 2
[3] = 12 h, 10 µM, compound concentration 10 uM, replicate 1
[4] = 12 h, 10 µM, compound concentration 10 uM, replicate 2
[5] = 24 h, 1 µM, compound concentration 1 uM, replicate 1
[6] = 24 h, 1 µM, compound concentration 1 uM, replicate 2
[7] = 24 h, 10 µM, compound concentration 10 uM, replicate 1
[8] = 24 h, 10 µM, compound concentration 10 uM, replicate 2
[9] = 48 h, 1 µM, compound concentration 1 uM, replicate 1
[10] = 48 h, 1 µM, compound concentration 1 uM, replicate 2
[11] = 48 h, 10 µM, compound concentration 10 uM, replicate 1
[12] = 48 h, 10 µM, compound concentration 10 uM, replicate 2

Structure (SMILES): O=C(O)c1cc2ccccc2c(Cc2c(O)c(C(=O)O)cc3ccccc23)c1O [PAMOIC ACID]
- Population Apoptotic (%) [1]: 54%
- Population Fragmented Nuclei (%) [1]: 10%
- Population Healthy Nuclei (%) [1]: 81%
- Population Hoechst High Intensity Objects (%) [1]: 2%
- Population Membrane Permeable-Phenotype (%) [1]: 0%
- Population Mitochondria Different-Phenotype (%) [1]: 2%
- Population Mitotic Cells (%) [1]: 45%
- Population Normal (%) [1]: 97%
- Population Pyknosed Nuclei (%) [1]: 7%
- Population Tubulin-Different-Phenotype (%) [1]: 20%
- Total Cell Count [1]: 147
- Population Apoptotic (%) [2]: 32%
- Population Fragmented Nuclei (%) [2]: 23%
- Population Healthy Nuclei (%) [2]: 56%
- Population Hoechst High Intensity Objects (%) [2]: 6%
- Population Membrane Permeable-Phenotype (%) [2]: 6%
- Population Mitochondria Different-Phenotype (%) [2]: 8%
- Population Mitotic Cells (%) [2]: 67%
- Population Normal (%) [2]: 93%
- Population Pyknosed Nuclei (%) [2]: 19%
- Population Tubulin-Different-Phenotype (%) [2]: 34%
- Total Cell Count [2]: 154
- Population Apoptotic (%) [3]: 40%
- Population Fragmented Nuclei (%) [3]: 7%
- Population Healthy Nuclei (%) [3]: 80%
- Population Hoechst High Intensity Objects (%) [3]: 4%
- Population Membrane Permeable-Phenotype (%) [3]: 1%
- Population Mitochondria Different-Phenotype (%) [3]: 5%
- Population Mitotic Cells (%) [3]: 60%
- Population Normal (%) [3]: 95%
- Population Pyknosed Nuclei (%) [3]: 11%
- Population Tubulin-Different-Phenotype (%) [3]: 23%
- Total Cell Count [3]: 132
- Population Apoptotic (%) [4]: 37%
- Population Fragmented Nuclei (%) [4]: 24%
- Population Healthy Nuclei (%) [4]: 51%
- Population Membrane Permeable-Phenotype (%) [4]: 3%
- Population Mitochondria Different-Phenotype (%) [4]: 3%
- Population Mitotic Cells (%) [4]: 62%
- Population Pyknosed Nuclei (%) [4]: 24%
- Population Tubulin-Different-Phenotype (%) [4]: 51%
- Total Cell Count [4]: 156
- Population Apoptotic (%) [5]: 33%
- Population Fragmented Nuclei (%) [5]: 10%
- Population Healthy Nuclei (%) [5]: 86%
- Population Hoechst High Intensity Objects (%) [5]: 3%
- Population Membrane Permeable-Phenotype (%) [5]: 0%
- Population Mitochondria Different-Phenotype (%) [5]: 2%
- Population Mitotic Cells (%) [5]: 66%
- Population Normal (%) [5]: 96%
- Population Pyknosed Nuclei (%) [5]: 4%
- Population Tubulin-Different-Phenotype (%) [5]: 17%
- Total Cell Count [5]: 156
- Population Apoptotic (%) [6]: 32%
- Population Fragmented Nuclei (%) [6]: 23%
- Population Healthy Nuclei (%) [6]: 58%
- Population Hoechst High Intensity Objects (%) [6]: 6%
- Population Membrane Permeable-Phenotype (%) [6]: 9%
- Population Mitochondria Different-Phenotype (%) [6]: 11%
- Population Mitotic Cells (%) [6]: 68%
- Population Normal (%) [6]: 93%
- Population Pyknosed Nuclei (%) [6]: 18%
- Population Tubulin-Different-Phenotype (%) [6]: 39%
- Total Cell Count [6]: 147
- Population Apoptotic (%) [7]: 50%
- Population Fragmented Nuclei (%) [7]: 8%
- Population Healthy Nuclei (%) [7]: 77%
- Population Hoechst High Intensity Objects (%) [7]: 2%
- Population Membrane Permeable-Phenotype (%) [7]: 1%
- Population Mitochondria Different-Phenotype (%) [7]: 1%
- Population Mitotic Cells (%) [7]: 50%
- Population Normal (%) [7]: 97%
- Population Pyknosed Nuclei (%) [7]: 13%
- Population Tubulin-Different-Phenotype (%) [7]: 20%
- Total Cell Count [7]: 138
- Population Apoptotic (%) [8]: 40%
- Population Fragmented Nuclei (%) [8]: 34%
- Population Healthy Nuclei (%) [8]: 52%
- Population Hoechst High Intensity Objects (%) [8]: 5%
- Population Membrane Permeable-Phenotype (%) [8]: 3%
- Population Mitochondria Different-Phenotype (%) [8]: 5%
- Population Mitotic Cells (%) [8]: 59%
- Population Normal (%) [8]: 94%
- Population Tubulin-Different-Phenotype (%) [8]: 39%
- Total Cell Count [8]: 170
- Population Apoptotic (%) [9]: 25%
- Population Fragmented Nuclei (%) [9]: 12%
- Population Healthy Nuclei (%) [9]: 79%
- Population Hoechst High Intensity Objects (%) [9]: 4%
- Population Membrane Permeable-Phenotype (%) [9]: 0%
- Population Mitochondria Different-Phenotype (%) [9]: 2%
- Population Mitotic Cells (%) [9]: 75%
- Population Normal (%) [9]: 95%
- Population Pyknosed Nuclei (%) [9]: 8%
- Population Tubulin-Different-Phenotype (%) [9]: 23%
- Total Cell Count [9]: 155
- Population Apoptotic (%) [10]: 38%
- Population Fragmented Nuclei (%) [10]: 23%
- Population Healthy Nuclei (%) [10]: 58%
- Population Hoechst High Intensity Objects (%) [10]: 3%
- Population Membrane Permeable-Phenotype (%) [10]: 9%
- Population Mitochondria Different-Phenotype (%) [10]: 8%
- Population Mitotic Cells (%) [10]: 61%
- Population Normal (%) [10]: 96%
- Population Pyknosed Nuclei (%) [10]: 17%
- Population Tubulin-Different-Phenotype (%) [10]: 44%
- Total Cell Count [10]: 152
- Population Apoptotic (%) [11]: 50%
- Population Fragmented Nuclei (%) [11]: 19%
- Population Healthy Nuclei (%) [11]: 72%
- Population Hoechst High Intensity Objects (%) [11]: 5%
- Population Membrane Permeable-Phenotype (%) [11]: 2%
- Population Mitochondria Different-Phenotype (%) [11]: 5%
- Population Mitotic Cells (%) [11]: 50%
- Population Normal (%) [11]: 94%
- Population Pyknosed Nuclei (%) [11]: 7%
- Population Tubulin-Different-Phenotype (%) [11]: 29%
- Total Cell Count [11]: 136
- Population Apoptotic (%) [12]: 60%
- Population Fragmented Nuclei (%) [12]: 32%
- Population Healthy Nuclei (%) [12]: 60%
- Population Hoechst High Intensity Objects (%) [12]: 3%
- Population Membrane Permeable-Phenotype (%) [12]: 3%
- Population Mitochondria Different-Phenotype (%) [12]: 1%
- Population Mitotic Cells (%) [12]: 40%
- Population Normal (%) [12]: 96%
- Population Pyknosed Nuclei (%) [12]: 6%
- Population Tubulin-Different-Phenotype (%) [12]: 28%
- Total Cell Count [12]: 156
